Experimental data from ChEMBL document CHEMBL1140069, “In vitro antifungal activity of polyfunctionalized 2-(hetero)arylquinolines prepared through imino Diels-Alder reactions” (2008).
≈ marks a conversion by molar mass, not a printed value.

What was measured:
Format in all cases: functional
Cryptococcus neoformans [1] = experiment: Antimicrobial activity against Cryptococcus neoformans ATCC 32264 at 25 ug/ml after 48 hrs; settings: ATCC 32264, 48 h
Summary of the method: (§1)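 Percent growth inhibition in 96-well microplates. Compound stocks in DMSO (≤2%) were diluted in RPMI-1640 to final 100–6.25 µg/mL, and 100 µL inoculum was added (final 200 µL). Controls were a growth well (inoculum with matching DMSO, no compound) and a sterility well (no inoculum). Inhibition was calculated against growth and sterility wells.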

Cryptococcus neoformans [2] = experiment: Antimicrobial activity against Cryptococcus neoformans IM 00319 isolate at 100 ug/ml after 48 hrs; summary of the method: as §1
Candida parapsilosis [3] = experiment: Antimicrobial activity against Candida parapsilosis C124 isolate at 12.5 ug/ml after 24 hrs; settings: Lodderomyces parapsilosis; summary of the method: as §1
Cryptococcus neoformans [4] = experiment: Antimicrobial activity against Cryptococcus neoformans IM 031706 isolate at 25 ug/ml after 48 hrs; summary of the method: as §1
Cryptococcus neoformans [5] = experiment: Antimicrobial activity against Cryptococcus neoformans IM 031631 isolate at 50 ug/ml after 48 hrs; summary of the method: as §1
Candida albicans [6] = experiment: Antimicrobial activity against Candida albicans C130 isolate at 6.25 ug/ml after 24 hrs
Summary of the method: (§2)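 Growth-inhibition microplate test. Strains are grown on Sabouraud-chloramphenicol agar for 48 h at 30 °C, and inoculum is added to RPMI-1640 containing compound at a final 100–6.25, with DMSO ≤2%. Each strain has a growth control (same DMSO, no compound) and a sterility control.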

Candida parapsilosis [7] = experiment: Antimicrobial activity against Candida parapsilosis C124 isolate at 6.25 ug/ml after 24 hrs; settings: Lodderomyces parapsilosis; summary of the method: as §1
Cryptococcus neoformans [8] = experiment: Antimicrobial activity against Cryptococcus neoformans IM 972751 isolate at 6.25 ug/ml after 48 hrs
Summary of the method: (§3)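 Clinical Cryptococcus isolates kept on Sabouraud-dextrose agar slopes; inoculum 1–5 × 10³ CFU/mL. Quinoline DMSO stocks were diluted in RPMI-1640 to final 100–6.25 µg/mL, with DMSO ≤2%. An equal volume of inoculum was added (200 µL per well). Run in triplicate.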

Cryptococcus neoformans [9] = experiment: Antimicrobial activity against Cryptococcus neoformans IM 031706 isolate at 100 ug/ml after 48 hrs; summary of the method: as §1
Nakaseomyces glabratus [10] = experiment: Antimicrobial activity against Candida glabrata C115 isolate at 100 ug/ml after 24 hrs; summary of the method: as §2
Nakaseomyces glabratus [11] = experiment: Antimicrobial activity against Candida glabrata C115 isolate at 50 ug/ml after 24 hrs; summary of the method: as §1
Aspergillus fumigatus = experiment: Antifungal activity against Aspergillus fumigatus ATTC 26934 after 48 hrs by broth microdilution technique
Summary of the method: (§4)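 CLSI broth microdilution: M-27 A2 for yeasts and M-38 A for filamentous fungi. Medium is RPMI-1640 buffered to pH 7.0 with MOPS. Compound is diluted twofold from 250 to 0.98, final DMSO ≤2%. Inoculum is 1–5 × 10³ CFU/mL. Plates are incubated at 35 °C in a moist, dark chamber and read visually at 48 h. MIC100 is the lowest concentration giving total growth inhibition versus drug-free control.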

Cryptococcus neoformans [12] = experiment: Antimicrobial activity against Cryptococcus neoformans IM 983036 isolate at 6.25 ug/ml after 48 hrs; summary of the method: as §3
Trichophyton rubrum = experiment: Antifungal activity against Trichophyton rubrum C110 after 48 hrs by broth microdilution technique; settings: read-out: MIC; summary of the method: as §4
Candida parapsilosis [13] = experiment: Antimicrobial activity against Candida parapsilosis C124 isolate at 100 ug/ml after 24 hrs; settings: Lodderomyces parapsilosis; summary of the method: as §1
Aspergillus niger = experiment: Antifungal activity against Aspergillus niger ATCC 9029 after 48 hrs by broth microdilution technique; settings: ATCC 9029, 48 h; summary of the method: as §4
Cryptococcus neoformans [14] = experiment: Antimicrobial activity against Cryptococcus neoformans IM 972724 isolate at 25 ug/ml after 48 hrs; summary of the method: as §3
Candida albicans [15] = experiment: Antimicrobial activity against Candida albicans C128 isolate at 6.25 ug/ml after 24 hrs; summary of the method: as §2
Cryptococcus neoformans [16] = experiment: Antimicrobial activity against Cryptococcus neoformans IM 983036 isolate at 100 ug/ml after 48 hrs; summary of the method: as §3
Cryptococcus neoformans [17] = experiment: Antimicrobial activity against Cryptococcus neoformans IM 961951 isolate at 100 ug/ml after 48 hrs; summary of the method: as §1
Cryptococcus neoformans [18] = experiment: Antimicrobial activity against Cryptococcus neoformans IM 042074 isolate at 25 ug/ml after 48 hrs; summary of the method: as §1
Candida albicans [19] = experiment: Antimicrobial activity against Candida albicans C129 isolate at 25 ug/ml after 24 hrs; summary of the method: as §2
Cryptococcus neoformans [20] = experiment: Antimicrobial activity against Cryptococcus neoformans IM 00319 isolate at 6.25 ug/ml after 48 hrs; summary of the method: as §1
Candida albicans [21] = experiment: Antimicrobial activity against Candida albicans C129 isolate at 6.25 ug/ml after 24 hrs; summary of the method: as §2
Saccharomyces cerevisiae = experiment: Antifungal activity against Saccharomyces cerevisiae ATCC 9763 after 48 hrs by broth microdilution technique; settings: ATCC 9763, 48 h; summary of the method: as §4
Candida albicans [22] = experiment: Antimicrobial activity against Candida albicans C126 isolate at 50 ug/ml after 24 hrs; summary of the method: as §2
Cryptococcus neoformans [23] = experiment: Antimicrobial activity against Cryptococcus neoformans IM 052470 isolate at 12.5 ug/ml after 48 hrs; summary of the method: as §1
Candida albicans [24] = experiment: Antimicrobial activity against Candida albicans C130 isolate at 50 ug/ml after 24 hrs; summary of the method: as §2
Pichia kudriavzevii = experiment: Antimicrobial activity against Candida krusei C117 isolate at 100 ug/ml after 24 hrs; summary of the method: as §1
Nakaseomyces glabratus [25] = experiment: Antimicrobial activity against Candida glabrata C115 isolate at 6.25 ug/ml after 24 hrs; summary of the method: as §1
Candida albicans [26] = experiment: Antimicrobial activity against Candida albicans C127 isolate at 50 ug/ml after 24 hrs; settings: C127, 24 h; summary of the method: as §2
Cryptococcus neoformans [27] = experiment: Antimicrobial activity against Cryptococcus neoformans IM 983040 isolate at 6.25 ug/ml after 48 hrs; summary of the method: as §3
Cryptococcus neoformans [28] = experiment: Antimicrobial activity against Cryptococcus neoformans IM 052470 isolate at 50 ug/ml after 48 hrs; summary of the method: as §1
Candida albicans [29] = experiment: Antimicrobial activity against Candida albicans C126 isolate at 100 ug/ml after 24 hrs; summary of the method: as §2
Candida albicans [30] = experiment: Antimicrobial activity against Candida albicans ATCC 10231 at 12.5 ug/ml after 24 hrs; settings: ATCC 10231, 24 h; summary of the method: as §2
Cryptococcus neoformans [31] = experiment: Antimicrobial activity against Cryptococcus neoformans IM 031631 isolate at 12.5 ug/ml after 48 hrs; summary of the method: as §1
Candida parapsilosis [32] = experiment: Antimicrobial activity against Candida parapsilosis C124 isolate at 25 ug/ml after 24 hrs; settings: Lodderomyces parapsilosis; summary of the method: as §1
Candida albicans [33] = experiment: Antimicrobial activity against Candida albicans C128 isolate at 25 ug/ml after 24 hrs; summary of the method: as §2
Cryptococcus neoformans [34] = experiment: Antimicrobial activity against Cryptococcus neoformans IM 972724 isolate at 12.5 ug/ml after 48 hrs; summary of the method: as §3
Cryptococcus neoformans [35] = experiment: Antifungal activity against Cryptococcus neoformans ATCC 32264 after 48 hrs by broth microdilution technique; settings: ATCC 32264, 48 h; summary of the method: as §4
Candida albicans [36] = experiment: Antimicrobial activity against Candida albicans ATCC 10231 at 25 ug/ml after 24 hrs; settings: ATCC 10231, 24 h; summary of the method: as §2
Cryptococcus neoformans [37] = experiment: Antimicrobial activity against Cryptococcus neoformans IM 031706 isolate at 12.5 ug/ml after 48 hrs; summary of the method: as §1
Candida albicans [38] = experiment: Antifungal activity against Candida albicans ATCC 10231 after 48 hrs by broth microdilution technique; settings: ATCC 10231, 48 h; summary of the method: as §4
Candida albicans [39] = experiment: Antimicrobial activity against Candida albicans C127 isolate at 12.5 ug/ml after 24 hrs; settings: C127, 24 h; summary of the method: as §2

Work on Cc1cc(-c2ccncc2)nc2ccccc12 yielded an inhibition at 25 µg/mL (Cryptococcus neoformans [1]) of 100%, an inhibition at 100 µg/mL (Cryptococcus neoformans [2]) of 92% and an inhibition at 12.5 µg/mL (Candida parapsilosis [3]) of 0%. It also gave an inhibition at 25 µg/mL (Cryptococcus neoformans [4]) of 57%, an inhibition at 50 µg/mL (Cryptococcus neoformans [5]) of 75% and an inhibition at 6.25 µg/mL (Candida albicans [6]) of 0%. It also gave an inhibition at 6.25 µg/mL (Candida parapsilosis [7]) of 0%, an inhibition at 6.25 µg/mL (Cryptococcus neoformans [8]) of 0% and an inhibition at 100 µg/mL (Cryptococcus neoformans [9]) of 100%. It also gave an inhibition at 100 µg/mL (Nakaseomyces glabratus [10]) of 75%, an inhibition at 50 µg/mL (Nakaseomyces glabratus [11]) of 4% and an MIC (Aspergillus fumigatus) of 50 mg/L (≈ 227 µM). It also gave an inhibition at 6.25 µg/mL (Cryptococcus neoformans [12]) of 0%, an MIC (Trichophyton rubrum) of 25 mg/L (≈ 113 µM) and an inhibition at 100 µg/mL (Candida parapsilosis [13]) of 55%. It also gave an MIC (Aspergillus niger) of 200 mg/L (≈ 908 µM), an inhibition at 25 µg/mL (Cryptococcus neoformans [14]) of 8% and an inhibition at 6.25 µg/mL (Candida albicans [15]) of 0%. The inhibition at 100 µg/mL (Cryptococcus neoformans [16]) was 79%, the inhibition at 100 µg/mL (Cryptococcus neoformans [17]) was 97% and the inhibition at 25 µg/mL (Cryptococcus neoformans [18]) was 87%. It also gave an inhibition at 25 µg/mL (Candida albicans [19]) of 50%, an inhibition at 6.25 µg/mL (Cryptococcus neoformans [20]) of 12% and an inhibition at 6.25 µg/mL (Candida albicans [21]) of 0%. For the same molecule, the MIC (Saccharomyces cerevisiae) was 50 mg/L (≈ 227 µM), the inhibition at 50 µg/mL (Candida albicans [22]) was 32% and the inhibition at 12.5 µg/mL (Cryptococcus neoformans [23]) was 24%. For the same molecule, the inhibition at 50 µg/mL (Candida albicans [24]) was 84%, the inhibition at 100 µg/mL (Pichia kudriavzevii) was 66% and the inhibition at 6.25 µg/mL (Nakaseomyces glabratus [25]) was 0%. The inhibition at 50 µg/mL (Candida albicans [26]) was 65%, the inhibition at 6.25 µg/mL (Cryptococcus neoformans [27]) was 0% and the inhibition at 50 µg/mL (Cryptococcus neoformans [28]) was 75%. It also gave an inhibition at 100 µg/mL (Candida albicans [29]) of 69%, an inhibition at 12.5 µg/mL (Candida albicans [30]) of 41% and an inhibition at 12.5 µg/mL (Cryptococcus neoformans [31]) of 36%. The inhibition at 25 µg/mL (Candida parapsilosis [32]) was 0%, the inhibition at 25 µg/mL (Candida albicans [33]) was 0% and the inhibition at 12.5 µg/mL (Cryptococcus neoformans [34]) was 0%. The MIC (Cryptococcus neoformans [35]) was 25 mg/L (≈ 113 µM), the inhibition at 25 µg/mL (Candida albicans [36]) was 63% and the inhibition at 12.5 µg/mL (Cryptococcus neoformans [37]) was 41%. For the same molecule, the MIC (Candida albicans [38]) was 100 mg/L (≈ 454 µM) and the inhibition at 12.5 µg/mL (Candida albicans [39]) was 0%.
In the case of c1ccc(-c2ccc3ccccc3n2)cc1 [2-PHENYLQUINOLINE], the inhibition at 25 µg/mL (Cryptococcus neoformans [1]) is reported as 77%, the inhibition at 100 µg/mL (Cryptococcus neoformans [2]) is reported as 47% and the inhibition at 25 µg/mL (Cryptococcus neoformans [4]) is reported as 17%. For the same molecule, the inhibition at 50 µg/mL (Cryptococcus neoformans [5]) was 34%, the inhibition at 6.25 µg/mL (Cryptococcus neoformans [8]) was 0% and the inhibition at 100 µg/mL (Cryptococcus neoformans [9]) was 67%. For the same molecule, the MIC (Aspergillus fumigatus) was greater than 250 mg/L, the inhibition at 6.25 µg/mL (Cryptococcus neoformans [12]) was 0% and the MIC (Trichophyton rubrum) was 25 mg/L (≈ 122 µM). For the same molecule, the MIC (Aspergillus niger) was greater than 250 mg/L, the inhibition at 25 µg/mL (Cryptococcus neoformans [14]) was 35% and the inhibition at 100 µg/mL (Cryptococcus neoformans [16]) was 32%. The inhibition at 100 µg/mL (Cryptococcus neoformans [17]) was 45%, the inhibition at 25 µg/mL (Cryptococcus neoformans [18]) was 33% and the inhibition at 6.25 µg/mL (Cryptococcus neoformans [20]) was 0%. The MIC (Saccharomyces cerevisiae) was 125 mg/L (≈ 609 µM), the inhibition at 12.5 µg/mL (Cryptococcus neoformans [23]) was 21% and the inhibition at 6.25 µg/mL (Cryptococcus neoformans [27]) was 0%. It also gave an inhibition at 50 µg/mL (Cryptococcus neoformans [28]) of 76%, an inhibition at 12.5 µg/mL (Candida albicans [30]) of 0% and an inhibition at 12.5 µg/mL (Cryptococcus neoformans [31]) of 5%. The inhibition at 12.5 µg/mL (Cryptococcus neoformans [34]) was 13%, the MIC (Cryptococcus neoformans [35]) was 31.2 mg/L (≈ 152 µM) and the inhibition at 25 µg/mL (Candida albicans [36]) was 0%. The inhibition at 12.5 µg/mL (Cryptococcus neoformans [37]) was 0% and the MIC (Candida albicans [38]) was 250 mg/L (≈ 1220 µM).
